Assay results as given in ChEMBL document CHEMBL4043192, “The discovery of IDX21437: Design, synthesis and antiviral evaluation of 2'-α-chloro-2'-β-C-methyl branched uridine pronucleotides as potent liver-targeted HCV polymerase inhibitors” (Bioorg Med Chem Lett, 2017).

Experiments:
[1] = Inhibition of wild-type HCV genotype 1b NS5B RNA dependent RNA polymerase; design: species or system Hepatitis C virus subtype 1b
Procedure, shortened: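 Biochemical assay using wild-type genotype 1b HCV NS5B polymerase. IC50 was derived from percent inhibition versus concentration data.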

[2] = tested on: Hepatitis C virus subtype 1b; test: Selectivity ratio of IC50 for HCV genotype 1b NS5B RNA dependent RNA polymerase S282T mutant to IC50 for wild-type HCV genotype 1b NS5B RNA dependent RNA polymerase
[3] = biological target: RNA-directed RNA polymerase (Hepacivirus hominis, UniProt O39930, S282T); test: Inhibition of HCV genotype 1b NS5B RNA dependent RNA polymerase S282T mutant; design: species or system Hepatitis C virus subtype 1b
Chain of RNA-directed RNA polymerase (O39930 entry or part of it S282T): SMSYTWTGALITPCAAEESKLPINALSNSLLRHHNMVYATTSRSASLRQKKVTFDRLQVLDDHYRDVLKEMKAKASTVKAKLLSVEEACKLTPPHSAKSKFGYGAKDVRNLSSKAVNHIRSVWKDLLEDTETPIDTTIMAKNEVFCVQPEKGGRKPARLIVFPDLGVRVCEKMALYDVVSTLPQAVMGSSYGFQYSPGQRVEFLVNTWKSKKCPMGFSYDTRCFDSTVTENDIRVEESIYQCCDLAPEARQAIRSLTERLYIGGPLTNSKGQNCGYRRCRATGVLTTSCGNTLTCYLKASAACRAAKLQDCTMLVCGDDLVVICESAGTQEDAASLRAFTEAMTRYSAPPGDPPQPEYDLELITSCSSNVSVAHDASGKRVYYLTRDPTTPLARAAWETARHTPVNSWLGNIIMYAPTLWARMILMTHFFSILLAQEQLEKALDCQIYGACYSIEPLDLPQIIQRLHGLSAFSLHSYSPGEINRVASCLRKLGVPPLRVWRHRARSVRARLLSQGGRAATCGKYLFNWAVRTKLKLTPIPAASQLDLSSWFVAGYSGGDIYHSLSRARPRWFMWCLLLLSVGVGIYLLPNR

Hepatitis C virus [4] = test: Antiviral activity against HCV genotype 1b Con1 expressing NS3 protease infected in human Huh-7 cells assessed as reduction in viral RNA replication after 72 hrs by luciferase reporter gene assay; format: functional, cell-based, Hepacivirus hominis; conditions: genotype 1b Con1, Huh-7, 72 h
Liver = test: Dose normalized AUC (0 to 24 hrs) in mouse liver assessed as 2'-C-MeUTP level at 10 mg/kg, po administered as single dose; format: ADME, organism-based; conditions: in vivo
Procedure, shortened: (§1)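 Mice given a single oral 10 mg/kg dose. Triphosphate measured in liver and parent nucleoside in plasma. AUC expressed as dose-normalized AUC (AUC per mg/kg).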

Hepatitis C virus [5] = test: Antiviral activity against HCV genotype 1b Con1 infected in human Huh-7 cells over-expressing CES1; format: functional, cell-based, Hepacivirus hominis; conditions: genotype 1b Con1, Huh-7
Procedure, shortened: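 Transient HCV replicon assay in cells transfected to overexpress CES1; EC50 from inhibition versus concentration data.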

Plasma = test: Dose normalized AUC (0 to 24 hrs) in mouse plasma assessed as 2'-C-MeU level at 10 mg/kg, po administered as single dose; format: ADME, organism-based; conditions: in vivo; procedure, shortened: as §1
[6] = Selectivity index, ratio of CC50 for human Huh-7 cells to EC50 for HCV genotype 1b Con1 expressing NS3 protease
Procedure, shortened: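 Selectivity index = CC50/EC50. EC50 from a luciferase-read Con1 subgenomic replicon assay in Huh-7 (GS4.1) cells.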

[7] = Inhibition of HCV genotype 2a NS5B RNA dependent RNA polymerase assessed as reduction in [33P]-labeled nucleotide incorporation in to RNA template after 2 hrs by liquid scintillation counting method; design: species or system Hepatitis C virus subtype 2a
Procedure, shortened: (§2)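 Biochemical enzyme inhibition assays across a panel of polymerases. IC50 was derived from percent inhibition versus concentration data.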

[8] = biological target: DNA-directed RNA polymerase, mitochondrial (Homo sapiens, UniProt O00411); test: Inhibition of human mitochondrial RNA polymerase; procedure, shortened: as §2
Chain of DNA-directed RNA polymerase, mitochondrial (O00411 whole entry): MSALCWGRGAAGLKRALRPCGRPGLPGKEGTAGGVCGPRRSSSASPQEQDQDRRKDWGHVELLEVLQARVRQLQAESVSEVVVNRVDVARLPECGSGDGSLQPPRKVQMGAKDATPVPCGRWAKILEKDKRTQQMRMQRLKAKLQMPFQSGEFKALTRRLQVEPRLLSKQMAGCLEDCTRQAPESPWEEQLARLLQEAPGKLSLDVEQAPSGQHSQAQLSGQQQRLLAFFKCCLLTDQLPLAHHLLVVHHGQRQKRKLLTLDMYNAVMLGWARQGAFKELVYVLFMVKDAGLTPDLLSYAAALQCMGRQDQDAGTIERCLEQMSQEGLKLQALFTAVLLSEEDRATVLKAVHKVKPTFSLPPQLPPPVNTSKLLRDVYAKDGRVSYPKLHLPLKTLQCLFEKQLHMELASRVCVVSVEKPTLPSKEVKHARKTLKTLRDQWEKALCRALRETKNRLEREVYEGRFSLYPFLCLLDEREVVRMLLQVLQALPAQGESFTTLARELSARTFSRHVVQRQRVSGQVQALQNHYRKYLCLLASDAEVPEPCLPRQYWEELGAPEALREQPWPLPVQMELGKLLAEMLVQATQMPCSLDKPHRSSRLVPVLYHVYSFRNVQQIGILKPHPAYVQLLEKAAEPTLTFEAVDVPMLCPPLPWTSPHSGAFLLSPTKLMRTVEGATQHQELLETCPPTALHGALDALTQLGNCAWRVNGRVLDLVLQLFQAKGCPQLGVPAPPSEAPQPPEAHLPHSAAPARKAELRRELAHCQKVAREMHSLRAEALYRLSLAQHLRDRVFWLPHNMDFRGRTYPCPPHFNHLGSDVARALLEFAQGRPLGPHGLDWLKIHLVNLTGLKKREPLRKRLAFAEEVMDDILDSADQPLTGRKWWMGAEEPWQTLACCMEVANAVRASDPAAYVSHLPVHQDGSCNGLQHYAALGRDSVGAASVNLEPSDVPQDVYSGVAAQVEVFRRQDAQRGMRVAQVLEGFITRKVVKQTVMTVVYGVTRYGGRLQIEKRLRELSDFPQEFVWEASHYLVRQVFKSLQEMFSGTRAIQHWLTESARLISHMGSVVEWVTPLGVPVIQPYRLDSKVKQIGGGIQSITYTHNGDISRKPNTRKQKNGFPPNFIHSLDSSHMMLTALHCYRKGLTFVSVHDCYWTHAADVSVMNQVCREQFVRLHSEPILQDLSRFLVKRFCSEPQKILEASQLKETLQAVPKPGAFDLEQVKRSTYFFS

[9] = Inhibition of HCV genotype 4a NS5B RNA dependent RNA polymerase assessed as reduction in [33P]-labeled nucleotide incorporation in to RNA template after 2 hrs by liquid scintillation counting method; design: species or system Hepatitis C virus subtype 4a; procedure, shortened: as §2
[10] = biological target: T1, DNA polymerase alpha catalytic subunit (Homo sapiens, UniProt P09884); test: Inhibition of human DNA polymerase alpha; procedure, shortened: as §2
T1 sequence (P09884 whole entry): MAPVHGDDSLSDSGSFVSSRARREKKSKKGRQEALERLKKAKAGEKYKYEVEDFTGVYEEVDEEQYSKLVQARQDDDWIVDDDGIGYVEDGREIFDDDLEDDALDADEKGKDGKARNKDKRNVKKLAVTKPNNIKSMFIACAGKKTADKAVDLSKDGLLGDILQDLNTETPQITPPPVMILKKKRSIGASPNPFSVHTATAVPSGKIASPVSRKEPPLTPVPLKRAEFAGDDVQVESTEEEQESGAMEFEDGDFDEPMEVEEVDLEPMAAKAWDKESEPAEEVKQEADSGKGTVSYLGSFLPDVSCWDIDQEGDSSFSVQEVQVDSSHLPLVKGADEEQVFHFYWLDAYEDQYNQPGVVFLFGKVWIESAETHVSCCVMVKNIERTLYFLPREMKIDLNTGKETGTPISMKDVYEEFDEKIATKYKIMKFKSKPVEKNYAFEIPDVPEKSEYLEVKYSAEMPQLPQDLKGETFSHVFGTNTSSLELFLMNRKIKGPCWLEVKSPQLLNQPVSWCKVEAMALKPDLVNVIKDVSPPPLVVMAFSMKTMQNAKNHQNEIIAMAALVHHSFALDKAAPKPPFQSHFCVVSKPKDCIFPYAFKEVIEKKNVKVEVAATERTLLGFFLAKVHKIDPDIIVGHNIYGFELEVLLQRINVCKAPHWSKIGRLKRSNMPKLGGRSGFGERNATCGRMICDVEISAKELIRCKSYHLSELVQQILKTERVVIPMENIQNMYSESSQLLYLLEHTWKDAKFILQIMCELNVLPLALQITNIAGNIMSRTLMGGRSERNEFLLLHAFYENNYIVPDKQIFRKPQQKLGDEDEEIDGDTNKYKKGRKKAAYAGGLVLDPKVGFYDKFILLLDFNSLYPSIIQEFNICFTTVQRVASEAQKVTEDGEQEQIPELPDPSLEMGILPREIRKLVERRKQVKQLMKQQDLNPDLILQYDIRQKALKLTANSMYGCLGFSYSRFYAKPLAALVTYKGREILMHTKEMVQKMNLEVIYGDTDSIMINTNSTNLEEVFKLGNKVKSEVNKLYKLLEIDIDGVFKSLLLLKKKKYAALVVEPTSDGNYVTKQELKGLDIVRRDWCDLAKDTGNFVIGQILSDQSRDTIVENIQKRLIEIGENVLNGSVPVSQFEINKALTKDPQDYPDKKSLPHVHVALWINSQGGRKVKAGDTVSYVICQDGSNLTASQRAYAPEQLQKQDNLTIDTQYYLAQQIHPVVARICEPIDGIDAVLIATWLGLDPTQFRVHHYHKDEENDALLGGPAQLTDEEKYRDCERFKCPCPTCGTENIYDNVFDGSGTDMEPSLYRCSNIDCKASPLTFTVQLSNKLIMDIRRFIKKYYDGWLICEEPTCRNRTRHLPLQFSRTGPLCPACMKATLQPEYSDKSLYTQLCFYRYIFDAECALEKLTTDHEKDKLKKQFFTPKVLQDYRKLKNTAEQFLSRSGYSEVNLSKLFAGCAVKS

[11] = Inhibition of human RNA polymerase 2; procedure, shortened: as §2
[12] = Inhibition of HCV genotype 3a NS5B RNA dependent RNA polymerase assessed as reduction in [33P]-labeled nucleotide incorporation in to RNA template after 2 hrs by liquid scintillation counting method; design: species or system Hepatitis C virus subtype 3a; procedure, shortened: as §2
[13] = Half life in human hepatocytes; format: ADME, cell-based, Hepatocyte
[14] = Inhibition of HCV genotype 1a NS5B RNA dependent RNA polymerase assessed as reduction in [33P]-labeled nucleotide incorporation in to RNA template after 2 hrs by liquid scintillation counting method; design: species or system Hepatitis C virus subtype 1a; procedure, shortened: as §2
[15] = Inhibition of HCV genotype 6a NS5B RNA dependent RNA polymerase assessed as reduction in [33P]-labeled nucleotide incorporation in to RNA template after 2 hrs by liquid scintillation counting method; design: species or system Hepatitis C virus subtype 6a; procedure, shortened: as §2
DNA polymerase beta = DNA polymerase beta (Homo sapiens, UniProt P06746); test: Inhibition of human DNA polymerase beta; procedure, shortened: as §2
[16] = Inhibition of human DNA polymerase gamma; procedure, shortened: as §2
[17] = Inhibition of HCV genotype 5a NS5B RNA dependent RNA polymerase assessed as reduction in [33P]-labeled nucleotide incorporation in to RNA template after 2 hrs by liquid scintillation counting method; design: species or system Hepatitis C virus subtype 5a; procedure, shortened: as §2
[18] = Cytotoxicity against human HuH7 cells assessed as reduction in cell viability; format: cell-based, Huh-7
Cytochrome P450 3A4 = Cytochrome P450 3A4 (Homo sapiens, UniProt P08684); test: Drug metabolism assessed as CYP3A4 (unknown origin)-mediated (R)-2-((R)-(((2R,3R,4R,5R)-4-chloro-5-(2,4-dioxo-3,4-dihydropyrimidin-1(2H)-yl)-3-hydroxy-4-methyltetrahydrofuran-2-yl)methoxy)(phenoxy)phosphorylamino)propanoic acid metabolite formation; format: ADME
Chain of Cytochrome P450 3A4 (P08684 whole entry): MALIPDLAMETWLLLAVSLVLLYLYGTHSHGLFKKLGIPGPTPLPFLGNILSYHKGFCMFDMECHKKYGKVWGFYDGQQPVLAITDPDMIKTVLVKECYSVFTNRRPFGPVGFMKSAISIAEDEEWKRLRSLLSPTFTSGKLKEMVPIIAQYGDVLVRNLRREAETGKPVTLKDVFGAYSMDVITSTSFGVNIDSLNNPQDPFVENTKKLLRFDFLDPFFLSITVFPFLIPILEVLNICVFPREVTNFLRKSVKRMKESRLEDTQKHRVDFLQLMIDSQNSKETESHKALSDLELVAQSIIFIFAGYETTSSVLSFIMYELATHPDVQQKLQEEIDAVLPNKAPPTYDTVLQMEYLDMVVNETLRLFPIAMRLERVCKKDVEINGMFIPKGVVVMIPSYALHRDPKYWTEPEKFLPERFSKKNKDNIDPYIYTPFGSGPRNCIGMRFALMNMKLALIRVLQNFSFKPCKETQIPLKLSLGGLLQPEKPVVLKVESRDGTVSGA

Cytochrome P450 3A5 = Cytochrome P450 3A5 (Homo sapiens, UniProt P20815); test: Drug metabolism assessed as CYP3A5 (unknown origin)-mediated (R)-2-((R)-(((2R,3R,4R,5R)-4-chloro-5-(2,4-dioxo-3,4-dihydropyrimidin-1(2H)-yl)-3-hydroxy-4-methyltetrahydrofuran-2-yl)methoxy)(phenoxy)phosphorylamino)propanoic acid metabolite formation; format: ADME
Chain of Cytochrome P450 3A5 (P20815 whole entry): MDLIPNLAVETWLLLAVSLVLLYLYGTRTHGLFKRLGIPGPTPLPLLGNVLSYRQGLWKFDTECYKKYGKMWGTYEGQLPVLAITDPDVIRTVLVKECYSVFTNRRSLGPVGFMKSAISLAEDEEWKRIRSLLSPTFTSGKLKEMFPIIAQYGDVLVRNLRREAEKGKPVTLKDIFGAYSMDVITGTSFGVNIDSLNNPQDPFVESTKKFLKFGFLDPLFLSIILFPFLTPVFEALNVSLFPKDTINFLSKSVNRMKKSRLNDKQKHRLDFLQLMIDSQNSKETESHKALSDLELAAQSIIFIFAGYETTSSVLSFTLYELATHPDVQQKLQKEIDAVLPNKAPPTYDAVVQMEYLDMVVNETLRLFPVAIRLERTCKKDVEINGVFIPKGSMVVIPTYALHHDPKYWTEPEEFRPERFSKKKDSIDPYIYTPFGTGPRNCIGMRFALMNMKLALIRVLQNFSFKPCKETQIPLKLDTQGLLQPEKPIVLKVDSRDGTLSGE

Compound	IC50 [1] [nM]	Ratio IC50 [2]	IC50 [3] [nM]	EC50 (Hepatitis C virus [4]) [nM]	AUC/dose (Liver) [pmol·h/g]	EC50 (Hepatitis C virus [5]) [nM]	AUC/dose (Plasma) [pmol·h/mL]	Ratio CC50/EC50 [6]	CC50 [18] [nM]	also measured
C[C@@]1(F)[C@H](O)[C@@H](COP(=O)(O)OP(=O)(O)OP(=O)(O)O)O[C@H]1n1ccc(=O)[nH]c1=O [GS-461203]	79	7.7	606							
CC(C)OC(=O)[C@H](C)N[P@](=O)(OC[C@H]1O[C@@H](n2ccc(=O)[nH]c2=O)[C@](C)(F)[C@@H]1O)Oc1ccccc1 [SOFOSBUVIR]				284	310	552	330	>352		
C[C@@]1(Cl)[C@H](O)[C@@H](COP(=O)(O)OP(=O)(O)OP(=O)(O)O)O[C@H]1n1ccc(=O)[nH]c1=O [4A-TP]	154	6.1	944							IC50 [7]: 250 nM; IC50 [8]: > 500000 nM; IC50 [9]: 150 nM; IC50 [10]: > 500000 nM; IC50 [11]: > 500000 nM; IC50 [12]: 160 nM; half-life [13]: > 18 h; IC50 [14]: 140 nM; IC50 [15]: 100 nM; IC50 (DNA polymerase beta): > 500000 nM; IC50 [16]: 95000 nM; IC50 [17]: 230 nM
C[C@@]1(Cl)[C@H](O)[C@@H](CO)O[C@H]1n1ccc(=O)[nH]c1=O				57000					> 100000	
C[C@@]1(O)[C@H](O)[C@@H](CO)O[C@H]1n1ccc(=O)[nH]c1=O				30000					> 100000	
CC(C)OC(=O)[C@@H](C)N[P@@](=O)(OC[C@H]1O[C@@H](n2ccc(=O)[nH]c2=O)[C@](C)(Cl)[C@@H]1O)Oc1ccccc1 [UPRIFOSBUVIR]				56800	6200	323	1400	>2		Drug metabolism (Cytochrome P450 3A4): Metabolite_Detected; Drug metabolism (Cytochrome P450 3A5): Metabolite_Detected
